PvdQ inh: blocks Pseudomonas aeruginosa PvdQ acylase activity | inhibition, % at 10 µM | 340,000 tested, 0.063% active | purified PvdQ acylase, fluorescence plate reader | AID 488965; in the data active means inhibition above about 30%, passing the limit was not always enough
Yeast superoxide: caloric restriction mimetics inhibiting age-related superoxide in yeast. S. cerevisiae aged cells, superoxide DHE fluorescence; stronger effect = lower value. superoxide response (% of plate mean), % at 10 µM. 330,000 tested, 0.18% active. AID 2690;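 active means superoxide response under a set limit, about three screen SD below normal, cut at about 65% in these data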;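 further: yeast aged for seven days with compound at 30 °C before DHE staining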
VIM-2 inh: blocks Pseudomonas aeruginosa VIM-2 metallo-beta-lactamase; inhibition, % at 5.6 µM; 290,000 tested, 0.89% active; purified VIM-2, nitrocefin hydrolysis, epi-absorbance fluorescence;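 active means inhibition above the mean of all tested compounds plus 3 SD, cutoff set per screening run, cut at about 7.5% in these data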;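 further: red hydrolysis product quenches plate fluorescence so inhibitors raise well fluorescence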
PHOSPHO1 inh: PHOSPHO1 (human) inhibition; 290,000 tested, 1.1% active; inhibition, % at 13.3 µM; recombinant PHOSPHO1, absorbance phosphatase assay; Q8TCT1; in the data active means inhibition above about 60%
Target sequence (Q8TCT1 whole entry, looked up): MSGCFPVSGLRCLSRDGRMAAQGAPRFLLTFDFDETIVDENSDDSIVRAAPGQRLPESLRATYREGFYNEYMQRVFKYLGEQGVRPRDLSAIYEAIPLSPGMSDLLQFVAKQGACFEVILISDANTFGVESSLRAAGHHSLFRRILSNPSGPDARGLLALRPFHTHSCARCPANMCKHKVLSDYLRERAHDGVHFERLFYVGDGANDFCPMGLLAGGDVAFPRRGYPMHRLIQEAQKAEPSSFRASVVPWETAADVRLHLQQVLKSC
IMP-1 inh-1: inhibitors of Pseudomonas aeruginosa IMP-1 metallo-beta-lactamase | purified IMP-1, nitrocefin hydrolysis, epi-absorbance fluorescence | inhibition, % at 5.6 µM | 290,000 tested, 0.45% active;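 active means inhibition above the mean plus 3 SD of all compounds in the same screening run, cut at about 4.5% in these data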
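System: purified recombinant IMP-1 beta-lactamase. Medium: Zinc- and detergent-supplemented HEPES buffer, pH 7.1. Compound: one 5.6 µM dose […]. Schedule: 15 min preincubation plus 25 min reaction at 25 °C. Technique: Epi-absorbance fluorescence, 480 nm excitation, 530 nm emission.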
IMP-1 inh-2: selectivity counter-screen for VIM-2 inhibitors: IMP-1 metallo-beta-lactamase inhibitors | 1,300 tested, under 10 active | inhibition, % at 5.6 µM | purified IMP-1, nitrocefin hydrolysis, epi-absorbance fluorescence | AID 1856 | shares compounds with VIM-2 inh; call rule not given here
VIM-2 FRET inh: inhibits VIM-2 in FRET assay to exclude epi-absorbance artifacts; shares compounds with VIM-2 inh; purified VIM-2, CCF2 FRET substrate hydrolysis; inhibition, % at 5.6 µM; 1,300 tested, 23% active;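 active means inhibition above the mean of all tested compounds plus 3 SD, cut at about 19% in these data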
TEM-1 counter: TEM-1 inhibition, counter-screen for VIM-2 inhibitors. Purified TEM-1, nitrocefin hydrolysis, epi-absorbance fluorescence. AID 1866. shares compounds with VIM-2 inh. 1,300 tested, 3% active. inhibition, % at 5.6 µM;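 active means inhibition above that campaign's mean inhibition plus 3 SD, cut at about 0.46% in these data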
Target sequence (P62593 whole entry, looked up): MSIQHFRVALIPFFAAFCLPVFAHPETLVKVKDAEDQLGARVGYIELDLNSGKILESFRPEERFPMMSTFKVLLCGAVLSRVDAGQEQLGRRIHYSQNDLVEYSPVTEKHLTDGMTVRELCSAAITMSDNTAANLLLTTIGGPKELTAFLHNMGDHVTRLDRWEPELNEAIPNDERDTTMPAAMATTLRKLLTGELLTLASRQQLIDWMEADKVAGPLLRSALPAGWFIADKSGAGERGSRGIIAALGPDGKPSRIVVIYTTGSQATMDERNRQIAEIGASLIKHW
VIM-2 confirm 2: confirmation of P. aeruginosa VIM-2 metallo-beta-lactamase inhibitors | 1,300 tested, 96% active | inhibition, % at 5.6 µM | shares compounds with VIM-2 inh | purified VIM-2, nitrocefin hydrolysis, epi-absorbance;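 active means inhibition of the VIM-2 beta-lactamase enzyme above about 11% from the earlier first-round screen, limit read from the data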
Hits are given with their value; n = inactive; x = no result shown. Most compounds without a hit are left out; they make up all but 2.2% or so of the library.

SMILES | PvdQ inh | Yeast superoxide | VIM-2 inh | PHOSPHO1 inh | IMP-1 inh-1 | IMP-1 inh-2 | VIM-2 FRET inh | TEM-1 counter | VIM-2 confirm 2
COc1ccccc1N1CCN(C(=O)c2ccc3c(c2)NC(=O)C(CSCc2ccccc2C)N3)CC1 (configuration not stated) | x | n | n | n | n | x | x | x | x
N=C1/C(=C\c2coc3ccccc3c2=O)C(=O)N=C2SC(c3ccncc3)=NN12 | n | n | n | n | n | x | x | x | x
Cc1ccc(-c2n[nH]c(=S)n2/N=C/c2ccc(C(=O)O)cc2)cc1 | n | n | 17.8 | n | n | n | 35.4 | n | 22.9
O=C(CN1C(=O)NC2(CCCCC2)C1=O)NCc1ccc2c(c1)OCO2 | n | n | n | n | n | x | x | x | x
COc1cc(CCC(=O)OCC(=O)N2CCc3ccccc32)cc(OC)c1OC | n | n | n | n | n | x | x | x | x
CC(C)c1ccc(-c2c(C#N)c(N)nc(SCC(=O)N3CCCCCC3)c2C#N)cc1 | x | n | n | n | n | x | x | x | x
CCc1cc(C(=O)OC)c(NC(=O)c2ccoc2C)s1 | n | n | n | n | n | x | x | x | x
Cc1ccc(S(=O)(=O)N2CC(O)C2)cc1 | n | n | x | x | x | x | x | x | x
Nc1ccc(Sc2ccccc2Cl)nc1 | n | n | x | x | x | x | x | x | x
CCCOC(=O)C(C)n1cnc2scc(-c3ccc(C)cc3)c2c1=O (configuration not stated) | n | n | n | n | n | x | x | x | x
CC(C)COC(=O)c1cc(-c2ccc(/C=N/n3cnnc3)o2)ccc1Cl | n | n | n | n | n | x | x | x | x
Cc1c(OCC(=O)NC2CC(C)(C)NC(C)(C)C2)ccc2c1oc(=O)c1ccccc12 | n | n | 27.4 | n | n | n | n | n | 39.7
Cc1onc(-c2ccccc2)c1C(=O)NCCCc1ccccc1 | n | n | x | x | x | x | x | x | x
COC(=O)CCCCCN1C(=O)NC(C2CC2)C(C(=O)OCc2ccccc2)=C1C (configuration not stated) | n | n | x | x | x | x | x | x | x
O=C(COc1cc2oc(=O)c3c(c2cc1Cl)CCC3)NCCCn1ccnc1 | n | n | 30 | n | n | n | n | n | 44
CCOC(=O)C(=CNc1ccc(NC2=NCC(C)S2)cc1)C(=O)OCC (configuration not stated) | n | n | 28.0 | n | n | n | n | n | 44.1
Cc1cccc(Nc2nc(NCCCN3CCOCC3)nc(N)c2[N+](=O)[O-])c1 | n | n | 13.9 | n | n | n | n | n | 36.8
CCCSc1nc(N)nc2c1ncn2C1OC(CO)C(O)C1O (configuration not stated) | n | x | x | x | x | x | x | x | x
Cc1ccc2nc(C)c(C)nc2c1N | n | n | 20 | n | n | n | n | n | 31
C[C@H](CO)N1C[C@H](C)[C@@H](CN(C)CC2CCCCC2)Oc2c(NC(=O)Cc3ccccc3)cccc2C1=O | n | n | x | x | x | x | x | x | x
Fc1cccc(-c2n[nH]c(=S)n2-c2ccccc2)c1 | n | n | n | n | n | x | x | x | x
Cc1ccc(-c2csc(=Nc3cccnc3)n2CCCn2ccnc2)cc1C | n | n | 17.8 | n | n | n | n | n | 30.4
CC(Oc1cc2oc(=O)c3c(c2cc1Cl)CCC3)C(=O)NCc1ccncc1 (configuration not stated) | n | n | 16 | n | n | n | n | n | 22
Cc1c2c(n3c(nc4ccccc43)c1C#N)N(CCCN(C)C)CC2 | n | n | 31.7 | n | n | n | n | n | 47.6
Cc1c(C)c2ccc(OCC(=O)N3CCC[C@@H]3C(=O)O)c(C)c2oc1=O | n | n | 41.1 | n | n | n | 63.7 | n | 48.5
SMILES | PvdQ inh | Yeast superoxide | VIM-2 inh | PHOSPHO1 inh | IMP-1 inh-1 | IMP-1 inh-2 | VIM-2 FRET inh | TEM-1 counter | VIM-2 confirm 2
CN(C)CCCn1c2c(c(SCC(=O)Nc3ccc4c(c3)OCCO4)nc1=O)CCC2 | n | n | x | x | x | x | x | x | x
Cc1cc(C)c2nc3nc(C)c(C)cc3c(N)c2c1 | n | x | 18 | n | n | n | n | n | 29
CC(=O)N1CCN(c2ccc(Nc3ncnc4c3oc3ccccc34)cc2)CC1 | n | n | 69 | n | n | n | n | n | 82
OCCCc1n[nH]c(=S)n1-c1ccccc1 | n | n | 23 | n | n | n | 38 | n | 27
CN1CCN(C(=O)CCCN2C(=O)/C(=C/c3ccccc3)SC2=S)CC1 | n | n | 16 | n | n | n | n | n | 25
COC(=O)c1ccsc1NC(=O)C1=COCCO1 | n | n | 13 | n | n | n | n | n | 12
COc1ccccc1N1CCN(Cc2cc(Br)c(O)c3ncccc23)CC1 | n | n | 24 | 78 | n | n | n | n | n
O=C1c2cccc3c(N4CCCCC4)ccc(c23)C(=O)N1CCO | n | n | 13 | n | n | n | n | n | 25
O=C(CSc1cn[nH]n1)Nc1ccccc1C(=O)O | n | n | 20 | n | n | n | 40 | n | 23
CCN(CC)C(=O)CSc1nc(-c2cccs2)cc(-c2cccs2)c1C#N | n | n | n | n | n | x | x | x | x
COc1ccccc1C(=O)Nc1nnc(SCC(=O)NCc2ccco2)s1 | n | n | 46.4 | n | n | n | 70.2 | n | 52.6
O=c1nc2n(CCO)c3ccccc3cc-2c(=O)[nH]1 | n | x | x | x | x | x | x | x | x
COc1cccc(C(=O)NCC(=O)N2CCN(c3ccc(C(F)(F)F)cn3)CC2)c1 | n | x | x | x | x | x | x | x | x
CCOC(=O)c1cnc2c(C)c(Cl)ccc2c1NCCCN1CCOCC1 | n | n | 16.4 | n | n | n | n | n | 24.9
Cn1cc(Cl)c(-c2n[nH]c(=S)n2-c2ccccc2)n1 | n | n | 14 | n | n | n | 42 | n | 25
CC(C)(C)OC(=O)N1C[C@H](O)C[C@H]1C(=O)OCC(=O)c1ccc([N+](=O)[O-])cc1 | n | n | n | n | n | x | x | x | x
C=C1CSc2nc(=O)c3c(C)c(C)sc3n21 | n | x | 19.8 | n | n | n | n | n | 32.3
Cc1ccc(S(=O)(=O)Nc2cc3c4c(c2)CCN4C(=O)CC3)cc1 | n | n | x | x | x | x | x | x | x
Cc1ccc(CNC(=O)CSc2nc3ccccc3c3nc(C)nn23)cc1 | x | x | n | n | n | x | x | x | x
COc1ccc(OC)c(/C=N/NC(=O)CC2C(=O)NN=C2C)c1 (configuration not stated) | n | n | 29 | n | n | n | 63 | n | 46
CC(C)c1[nH]nc2c1C1(CCN(Cc3ccccc3)CC1)C(C#N)=C(N)O2 | n | n | n | n | n | x | x | x | x
Nc1nc(NCCCN2CCOCC2)nc(Nc2ccccc2F)c1[N+](=O)[O-] | n | n | 29.2 | n | n | n | n | n | 51.1
O=C(CSc1nc2nc(-c3cccs3)cc(C(F)(F)F)c2c(=O)[nH]1)Nc1c(F)c(F)c(F)c(F)c1F | n | n | n | n | n | x | x | x | x
CCN(CC)CCCCNc1ncc2cc(-c3cc(OC)cc(OC)c3)c(NC(=O)NC(C)(C)C)nc2n1 | n | n | 17 | n | n | n | n | n | 25
Cc1ccc(CN2CCNC(=O)C2CC(=O)N(C)C2CCCCC2)cc1 (configuration not stated) | n | n | n | n | n | x | x | x | x

Screening data as filed in PubChem BioAssay.
